# Reference: ChEMBL document CHEMBL1128707, “Novel thiazole based heterocycles as inhibitors of LFA-1/ICAM-1 mediated cell adhesion” (J Med Chem, 1995)
# Legend:
# [1] = target: Intercellular adhesion molecule (ICAM-1), Integrin alpha-L/beta-2 (Homo sapiens) (UniProt P20701+P05362+P05107); assay: Inhibition of HL-60 cell adhesion mediated by interaction of LFA-1 and ICAM-1; format: functional, cell-based; parameters: concentration or dose not given beside the values; settings: concentration not given here
# Summary of the method: (§1)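 HL60 cells (LFA-1 positive, Mac-1 negative by FACS) were fluorochrome-labeled and added to immunoaffinity-purified recombinant soluble ICAM-1 immobilized on plastic. Incubation was 40 min at 37 °C, and nonadherent cells were washed off. Adherence was read on a fluorescence concentration analyzer. Values are IC50 (μM) or % inhibition at 10 μM, each from one assay run in five replicates.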
# [2] = target: T1, Intercellular adhesion molecule (ICAM-1), Integrin alpha-L/beta-2 (Homo sapiens, UniProt P05107+P05362+P20701); assay: Inhibition of HL-60 cell adhesion to purified ICAM-1 by LFA-1; format: functional, cell-based; summary of the method: as §1
# HL-60 [3] = assay: The concentration of compound required to inhibit 50% interaction (IC50 ) was measured on LFA-1/ICAM-1 mediated cells using cell/cell adherence assay on the HL60/U937 test system; format: functional, cell-based; settings: Homo sapiens
# Integrin alpha-M/beta-2 = Integrin alpha-M/beta-2 (Homo sapiens, UniProt P05107+P11215); assay: Inhibition of neutrophil cell Mac-1 mediated adhesion to purified ICAM-1, no effect up to 20 […]; format: functional, cell-based
# [4] = target: T1, Intercellular adhesion molecule (ICAM-1), Integrin alpha-L/beta-2; assay: Inhibition of LFA-1 mediated HL60 cell adhesion to ICAM-1; format: cell-based, HL-60; summary of the method: as §1
# [5] = The inhibitory activity was measured on VLA-4/VCAM-1 mediated cells using cell/cell adherence assay on the Ramos/IL-1beta HUVEC test system; no effect up to 20 pM; format: functional, cell-based; settings: in the assay text read “20 µM” for “20 pM”
# Summary of the method: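 Cell/cell adhesion used VLA-4-expressing Ramos B lymphoblastoid cells and HUVEC stimulated overnight with IL-1β to express VCAM-1. Adherence was quantified by fluorescence.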
# HL-60 [6] = assay: The inhibitory activity was measured on sLex/E-selectin mediated cells using cell/cell adherence assay on the HL60/IL-1beta HUVEC test system; no effect up to 20 µM; settings: Homo sapiens
# T1 sequence (P20701 whole entry): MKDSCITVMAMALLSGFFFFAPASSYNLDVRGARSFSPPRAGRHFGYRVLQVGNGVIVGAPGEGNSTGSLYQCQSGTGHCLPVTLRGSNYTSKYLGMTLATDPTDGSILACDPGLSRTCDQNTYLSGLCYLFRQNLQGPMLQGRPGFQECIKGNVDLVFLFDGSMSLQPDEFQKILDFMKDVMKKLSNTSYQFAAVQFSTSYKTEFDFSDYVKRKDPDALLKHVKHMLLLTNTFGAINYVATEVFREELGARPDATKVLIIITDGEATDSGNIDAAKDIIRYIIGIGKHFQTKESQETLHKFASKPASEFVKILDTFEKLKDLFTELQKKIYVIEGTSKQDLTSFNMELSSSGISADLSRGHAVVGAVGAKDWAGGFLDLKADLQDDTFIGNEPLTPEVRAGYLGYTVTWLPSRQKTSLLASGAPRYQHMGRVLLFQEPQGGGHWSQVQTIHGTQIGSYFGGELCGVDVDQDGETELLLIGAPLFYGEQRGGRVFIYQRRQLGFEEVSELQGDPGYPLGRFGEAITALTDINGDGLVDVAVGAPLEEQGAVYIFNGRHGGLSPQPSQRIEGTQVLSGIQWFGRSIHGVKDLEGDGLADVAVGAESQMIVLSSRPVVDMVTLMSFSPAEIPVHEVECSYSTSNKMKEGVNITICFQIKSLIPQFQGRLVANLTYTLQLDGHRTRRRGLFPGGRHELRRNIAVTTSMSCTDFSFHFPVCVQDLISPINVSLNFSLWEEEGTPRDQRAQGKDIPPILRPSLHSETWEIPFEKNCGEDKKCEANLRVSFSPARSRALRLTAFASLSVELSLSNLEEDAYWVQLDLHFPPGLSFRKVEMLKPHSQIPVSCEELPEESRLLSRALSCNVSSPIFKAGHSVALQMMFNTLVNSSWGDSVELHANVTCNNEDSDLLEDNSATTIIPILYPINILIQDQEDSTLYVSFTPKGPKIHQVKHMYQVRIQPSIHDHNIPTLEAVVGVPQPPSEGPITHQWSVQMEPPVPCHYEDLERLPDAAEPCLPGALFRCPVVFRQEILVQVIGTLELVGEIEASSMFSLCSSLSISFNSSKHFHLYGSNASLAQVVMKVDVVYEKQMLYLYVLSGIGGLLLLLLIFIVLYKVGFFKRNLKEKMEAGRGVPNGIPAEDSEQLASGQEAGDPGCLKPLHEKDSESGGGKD
# T1 sequence (P05362 whole entry): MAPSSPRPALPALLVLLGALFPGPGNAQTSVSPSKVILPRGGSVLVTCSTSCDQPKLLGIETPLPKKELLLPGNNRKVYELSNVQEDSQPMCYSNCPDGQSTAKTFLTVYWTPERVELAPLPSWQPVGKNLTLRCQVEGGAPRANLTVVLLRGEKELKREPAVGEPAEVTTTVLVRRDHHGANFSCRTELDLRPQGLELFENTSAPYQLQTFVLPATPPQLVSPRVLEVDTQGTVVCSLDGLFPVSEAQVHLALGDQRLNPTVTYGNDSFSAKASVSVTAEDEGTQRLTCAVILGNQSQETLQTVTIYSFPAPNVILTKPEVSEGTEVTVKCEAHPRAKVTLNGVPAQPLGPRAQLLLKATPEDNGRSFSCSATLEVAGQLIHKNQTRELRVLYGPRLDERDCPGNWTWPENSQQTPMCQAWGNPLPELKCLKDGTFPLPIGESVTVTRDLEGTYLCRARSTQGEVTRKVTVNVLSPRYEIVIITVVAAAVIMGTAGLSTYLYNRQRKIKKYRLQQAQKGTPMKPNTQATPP
# T1 sequence (P05107 whole entry): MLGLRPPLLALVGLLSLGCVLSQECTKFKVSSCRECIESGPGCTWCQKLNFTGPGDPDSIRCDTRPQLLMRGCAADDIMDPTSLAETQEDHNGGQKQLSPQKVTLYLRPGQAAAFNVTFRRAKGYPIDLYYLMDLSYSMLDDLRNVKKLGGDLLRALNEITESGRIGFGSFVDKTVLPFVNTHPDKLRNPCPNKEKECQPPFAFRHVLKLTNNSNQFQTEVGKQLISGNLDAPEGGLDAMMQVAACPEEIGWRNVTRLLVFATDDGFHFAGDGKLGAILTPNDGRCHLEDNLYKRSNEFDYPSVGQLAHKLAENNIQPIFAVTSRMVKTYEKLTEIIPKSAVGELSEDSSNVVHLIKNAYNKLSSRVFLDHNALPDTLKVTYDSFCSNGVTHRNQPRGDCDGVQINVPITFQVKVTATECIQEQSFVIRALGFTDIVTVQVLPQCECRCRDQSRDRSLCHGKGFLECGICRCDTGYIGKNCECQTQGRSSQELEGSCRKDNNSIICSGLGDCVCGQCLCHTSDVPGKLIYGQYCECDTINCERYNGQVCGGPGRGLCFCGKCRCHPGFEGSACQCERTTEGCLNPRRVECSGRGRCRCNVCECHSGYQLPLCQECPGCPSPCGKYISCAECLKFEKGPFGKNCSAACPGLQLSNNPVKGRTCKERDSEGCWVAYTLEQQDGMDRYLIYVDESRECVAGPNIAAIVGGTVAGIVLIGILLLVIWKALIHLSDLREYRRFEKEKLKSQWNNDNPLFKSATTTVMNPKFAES
# Chain of Integrin alpha-M/beta-2 (P05107 23-769 limits assumed, other chains not shown): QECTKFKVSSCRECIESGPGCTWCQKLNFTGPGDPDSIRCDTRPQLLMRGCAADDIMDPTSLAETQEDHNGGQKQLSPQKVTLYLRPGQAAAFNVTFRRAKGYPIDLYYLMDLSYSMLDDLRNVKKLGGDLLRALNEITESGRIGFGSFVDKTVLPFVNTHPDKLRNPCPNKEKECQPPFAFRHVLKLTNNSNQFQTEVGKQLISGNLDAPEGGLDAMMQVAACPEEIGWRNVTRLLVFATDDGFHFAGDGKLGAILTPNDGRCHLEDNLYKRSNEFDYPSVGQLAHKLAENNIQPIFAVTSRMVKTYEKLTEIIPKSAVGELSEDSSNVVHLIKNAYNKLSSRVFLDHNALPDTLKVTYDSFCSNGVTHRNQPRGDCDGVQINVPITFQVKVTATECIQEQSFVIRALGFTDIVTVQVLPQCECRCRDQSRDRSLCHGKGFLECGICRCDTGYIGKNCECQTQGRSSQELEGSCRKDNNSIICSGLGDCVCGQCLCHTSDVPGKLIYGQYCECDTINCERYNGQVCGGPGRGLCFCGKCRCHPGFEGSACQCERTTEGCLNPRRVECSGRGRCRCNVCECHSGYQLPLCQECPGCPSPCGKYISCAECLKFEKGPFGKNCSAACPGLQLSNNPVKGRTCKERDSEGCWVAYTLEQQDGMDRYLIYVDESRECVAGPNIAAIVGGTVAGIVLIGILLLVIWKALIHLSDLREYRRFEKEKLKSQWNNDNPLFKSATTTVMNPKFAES
inhibition [1] [%],further results,Compound
20,–,Cc1c(C(=O)NCCCO)cnn1-c1nc(-c2cccc(Cl)c2)cs1
10,–,CCc1c(C(=O)NCCCN2CCCC2=O)cnn1-c1nc(-c2cccc(C(F)(F)F)c2)cs1
25,–,Cc1c(C(=O)OCCCO)cnn1-c1nc(-c2cccc(C(F)(F)F)c2)cs1
–,IC50 [2]: 3 µM,CCc1c(C(=O)NCCCO)cnn1-c1nc(-c2cccc(C(F)(F)F)c2)cs1
0,–,Cc1c(C(=O)NCCCCCO)cnn1-c1nc(-c2cccc(C(F)(F)F)c2)cs1
5,–,Cc1c(C(=O)NCCCO)cnn1-c1nc(-c2ccccc2)cs1
0,–,CCOC(=O)CCCNC(=O)c1cnn(-c2nc(-c3cccc(C(F)(F)F)c3)cs2)c1C
7,–,Cc1ccc(-c2csc(-n3ncc(C(=O)NCCCO)c3C)n2)cc1
51,–,Cc1c(C(=O)NCCCCO)cnn1-c1nc(-c2cccc(C(F)(F)F)c2)cs1
34,–,CCc1c(C(=O)NCCCn2ccnc2)cnn1-c1nc(-c2cccc(C(F)(F)F)c2)cs1
26,–,CCCc1c(C(=O)NCCCO)cnn1-c1nc(-c2cccc(C(F)(F)F)c2)cs1
–,IC50 (HL-60 [3]): 5 µM; IC50 [2]: 5 µM; IC50 (Integrin alpha-M/beta-2): No effect; IC50 [4]: 5 µM; IC50 [5]: No effect; IC50 (HL-60 [6]): No effect,Cc1c(C(=O)NCCCO)cnn1-c1nc(-c2cccc(C(F)(F)F)c2)cs1
5,–,O=C(NCCCO)c1cnn(-c2nc(-c3cccc(C(F)(F)F)c3)cs2)c1C(F)(F)F
48,–,COCCCNC(=O)c1cnn(-c2nc(-c3cccc(C(F)(F)F)c3)cs2)c1C
0,–,COc1cc(-c2csc(-n3ncc(C(=O)NCCCO)c3C)n2)cc(OC)c1OC
